≈ marks a conversion by molar mass, not a printed value.

Type in all cases: functional
Test [1] deals with Biomphalaria alexandrina. The test can be described thus: Molluscicidal activity against Biomphalaria alexandrina assessed as number of dead snail per 10 snails at 4 ppm after 24 hrs. The essentials:
(§1)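 Field-collected B. alexandrina snails held 45 days in the lab, fed daily on lettuce, and checked free of parasitic infection. Compound mixed with a few drops of Tween 20, then suspended in untreated raw River Nile water at seven concentrations of 4–16 ppm, in aerated glass jars. Ten snails of similar size (ca. 7 mm) per jar, kept 24 h at ambient temperature. Run three times and the mean number killed taken. LC50 and LC90 were derived from this mortality. Control was water with Tween 20. Follows WHO guidelines.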

Test [2] concerns Biomphalaria alexandrina. Briefly: Molluscicidal activity against Biomphalaria alexandrina assessed as number of dead snail per 10 snails at 6 ppm after 24 hrs. The essentials:
as §1

Test [3] deals with Biomphalaria alexandrina. The test can be described thus: Molluscicidal activity against Biomphalaria alexandrina assessed as number of dead snail per 10 snails at 8 ppm after 24 hrs. The procedure, abridged: as §1
Test [4] deals with Biomphalaria alexandrina. Briefly: Molluscicidal activity against Biomphalaria alexandrina assessed as number of dead snail per 10 snails at 10 ppm after 24 hrs. The essentials: as §1
For test [5], the system named is Biomphalaria alexandrina. The test can be described thus: Molluscicidal activity against Biomphalaria alexandrina assessed as number of dead snail per 10 snails at 12 ppm after 24 hrs. The essentials: as §1
For test [6], the system named is Biomphalaria alexandrina. The test can be described thus: Molluscicidal activity against Biomphalaria alexandrina assessed as number of dead snail per 10 snails at 14 ppm after 24 hrs. The essentials: as §1
Test [7] relates to Biomphalaria alexandrina. Briefly: Molluscicidal activity against Biomphalaria alexandrina assessed as number of dead snail per 10 snails at 16 ppm after 24 hrs. The essentials:
as §1

In test [8] the test system is Biomphalaria alexandrina. Briefly: Molluscicidal activity against Biomphalaria alexandrina after 24 hrs. Conditions: for LC50: Biomphalaria alexandrina, 24 h. The procedure, abridged: as §1

With `Cc1c(C(=O)O)sc(Nc2ccccc2)c1C(=O)c1ccccc1`, the Activity in the test with Biomphalaria alexandrina [1] is reported as 1; with Biomphalaria alexandrina [2], 2; in the test with Biomphalaria alexandrina [3] it was 3; with Biomphalaria alexandrina [4] it was 5; in the test on Biomphalaria alexandrina [5], 6; with Biomphalaria alexandrina [6], 8. For the same molecule, the Activity in the test on Biomphalaria alexandrina [7] turned out to be 10. The LC90 in the test on Biomphalaria alexandrina [8] was found to be 23 ppm. In addition, the median lethal concentration (LC50) in the test with Biomphalaria alexandrina [8] came to 19 µg/mL (≈ 56.3 µM).
Turning to `CCOC(=O)c1sc(Nc2ccccc2)c(C(=O)c2ccccc2)c1C`, the Activity with Biomphalaria alexandrina [1] came to 0; in the test on Biomphalaria alexandrina [2], 1; in the test on Biomphalaria alexandrina [3] it was 1; with Biomphalaria alexandrina [4], 2; in the test on Biomphalaria alexandrina [5], 2; in the test with Biomphalaria alexandrina [6] it was 4. Further, the Activity with Biomphalaria alexandrina [7] was 10. The molecule also registered an LC90 in the test with Biomphalaria alexandrina [8] of 20 ppm. Further, the LC50 in the test with Biomphalaria alexandrina [8] was 18 µg/mL (≈ 49.3 µM).
With `CC(=O)/C(C(=O)c1ccccc1)=C1/SC(C(=O)c2ccccc2)=NN1c1ccc(C)cc1`, the Activity in the test on Biomphalaria alexandrina [1] amounted to 2; in the test with Biomphalaria alexandrina [2], 3; in the test with Biomphalaria alexandrina [3], 5; with Biomphalaria alexandrina [4] it was 8; in the test with Biomphalaria alexandrina [5], 10; with Biomphalaria alexandrina [6], 10. In the test on Biomphalaria alexandrina [7], the Activity is 10. The LC90 with Biomphalaria alexandrina [8] came out at 9 ppm. Besides, the LC50 with Biomphalaria alexandrina [8] was found to be 5.5 µg/mL (≈ 12.5 µM).
Turning to `COc1ccc(N2N=C(C(=O)c3ccccc3)S/C2=C(/C(C)=O)C(=O)c2ccccc2)cc1`, the Activity with Biomphalaria alexandrina [1] came to 1; in the test with Biomphalaria alexandrina [2] it was 3; in the test with Biomphalaria alexandrina [3], 4; in the test with Biomphalaria alexandrina [4], 7; in the test with Biomphalaria alexandrina [5], 10; with Biomphalaria alexandrina [6], 10. Further, the Activity in the test on Biomphalaria alexandrina [7] was found to be 10. In addition, the LC90 in the test with Biomphalaria alexandrina [8] was found to be 11 ppm. For the same molecule, the LC50 in the test on Biomphalaria alexandrina [8] amounted to 6 µg/mL (≈ 13.1 µM).
As to `CC(=O)/C(C(=O)c1ccccc1)=C1/SC(C(=O)c2ccccc2)=NN1c1ccccc1`, the Activity amounted to 2 with Biomphalaria alexandrina [1]; 2 with Biomphalaria alexandrina [2]; 4 in the test with Biomphalaria alexandrina [3]; 6 in the test with Biomphalaria alexandrina [4]; 9 in the test on Biomphalaria alexandrina [5]; 10 in the test on Biomphalaria alexandrina [6]. For the same molecule, the Activity in the test with Biomphalaria alexandrina [7] is 10. Further, the LC90 in the test on Biomphalaria alexandrina [8] was 10 ppm. This molecule yielded an LC50 in the test on Biomphalaria alexandrina [8] of 8 µg/mL (≈ 18.8 µM).
Consider `Cc1c(C(=O)c2ccccc2)sc(Nc2ccccc2)c1C(=O)c1ccccc1`, for which the Activity in the test on Biomphalaria alexandrina [1] turned out to be 1; with Biomphalaria alexandrina [2], 4; in the test with Biomphalaria alexandrina [3], 5; in the test with Biomphalaria alexandrina [4] it was 6; in the test on Biomphalaria alexandrina [5] it was 9; in the test with Biomphalaria alexandrina [6], 10. In the test on Biomphalaria alexandrina [7], the Activity turned out to be 10. In the test on Biomphalaria alexandrina [8], this molecule displayed an LC90 of 20 ppm. The molecule also displayed an LC50 in the test with Biomphalaria alexandrina [8] of 15.6 µg/mL (≈ 39.2 µM).
Turning to `CC(=O)c1sc(Nc2ccccc2)c(C(=O)c2ccccc2)c1C`, the Activity was determined as 1 with Biomphalaria alexandrina [1]; 3 in the test on Biomphalaria alexandrina [2]; 5 in the test with Biomphalaria alexandrina [3]; 8 in the test on Biomphalaria alexandrina [4]; 8 in the test on Biomphalaria alexandrina [5]; 10 with Biomphalaria alexandrina [6]. In the test with Biomphalaria alexandrina [7], the Activity was 10. In the test on Biomphalaria alexandrina [8], this molecule gave an LC90 of 22 ppm. This molecule returned an LC50 in the test on Biomphalaria alexandrina [8] of 16 µg/mL (≈ 47.7 µM).
In the case of `Cc1n[nH]c(Nc2ccccc2)c1C(=O)c1ccccc1`, the Activity in the test on Biomphalaria alexandrina [1] is reported as 1; with Biomphalaria alexandrina [2], 3; with Biomphalaria alexandrina [3], 4; in the test on Biomphalaria alexandrina [4], 8; with Biomphalaria alexandrina [5], 9; in the test on Biomphalaria alexandrina [6] it was 10. The Activity in the test on Biomphalaria alexandrina [7] was 10. Moreover, in the test with Biomphalaria alexandrina [8], the LC90 is given as 18 ppm. The molecule further returned an LC50 in the test on Biomphalaria alexandrina [8] of 13 µg/mL (≈ 46.9 µM).
In turn, `O=C(Nc1cc(Cl)c([N+](=O)[O-])cc1Cl)c1ccccc1O` displayed an LC100 in the test on Biomphalaria alexandrina [8] of 1 ppm.

A word on the LC50: it is the concentration that kills 50% of the test population.
